The record followed here is PubChem BioAssay AID624080 (The Scripps Research Institute Molecular Screening Center, 2012).

The structures appear in SMILES notation. Values joined by “and” are separate entries in the source; they are usually repeats but may differ in a detail not shown here. Equal entries are not always repeated. Active and inactive are the calls of the source.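 Rule for the calls: active = compound whose MIC, giving a fourfold drop in bacterial growth, is 10 µM or lower; inactive = the rest.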

For assay [1], the system named is VIM-2 P. aeruginosa PA641 growth with imipenem, OD590. The experiment in a line: growth inhibition synergy with imipenem, VIM-2 bacteria – clinical strain PA641, MIC, late-stage follow-up (AID 624080). The procedure, abridged:
(§1)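 Dosing – test compound two-fold series along rows, checkerboard with imipenem · Incubation – ≥18 h at 37 °C, aerobic · Technique – turbidity by absorbance at 590 nm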

Assay in assay [2]: as above
The settings on record: VIM-2 P. aeruginosa PA641 growth with imipenem, OD590; measured here: max imipenem fold potentiation; stronger effect = higher value. The method, boiled down: as §1

`CN1CCN(NC(=O)CN2C(=O)/C(=C/c3c(F)cccc3Cl)SC2=S)CC1`: the MIC (in general, the smallest concentration in the dilution series that meets the test's criterion for growth inhibition) in assay [1] was > 50 µM (inactive). Take `O=C(CN1C(=O)/C(=C/c2c(Cl)ccc(Cl)c2Cl)SC1=S)NCc1ccccn1`: in assay [1], the MIC is > 50 µM (inactive). As for `O=C(CN1C(=O)/C(=C/c2c(Cl)cccc2Cl)SC1=S)NCc1ccccn1`, the fold potentiation in assay [2] came to 2. Moreover, the MIC in assay [1] was > 100 µM (inactive). With `O=C(CN1C(=O)/C(=C/c2c(Cl)cccc2Cl)SC1=S)NN1CCN(C(=O)c2ccccc2)CC1`, in assay [1], the MIC was > 50 µM (inactive). The same measure, in the same setting: under `CN1CCN(NC(=O)CN2C(=O)/C(=C/c3c(F)cccc3C(F)(F)F)SC2=S)CC1` stands > 50 µM (inactive). For the compound `CC(C)(C)OC(=O)N1CCN(NC(=O)CN2C(=O)/C(=C/c3c(Cl)ccc(Cl)c3Cl)SC2=S)CC1`, in assay [1], the MIC was > 50 µM (inactive). For the compound `O=C(CN1C(=O)/C(=C/c2c(Cl)cccc2Cl)SC1=S)NN1CCCCC1`, in assay [1], the MIC is > 100 µM (inactive).

Consider `CN1CCN(NC(=O)CN2C(=O)/C(=C/c3c(Cl)cccc3Cl)SC2=S)CC1`, for which, in assay [2], the fold potentiation is 2. In addition, the MIC in assay [1] was > 100 µM (inactive). Take `CN1CCN(NC(=O)CN2C(=O)/C(=C/c3c(Cl)ccc(Cl)c3Cl)SC2=S)CC1`: the fold potentiation in assay [2] is 4 and 2. In assay [1], the MIC is > 50 µM (inactive). For `CN1CCN(NC(=O)CN2C(=O)/C(=C/c3c(C(F)(F)F)ccc(Cl)c3Cl)SC2=S)CC1`, in assay [2], the fold potentiation was determined as 4. The MIC in assay [1] is > 50 µM (inactive). As for `O=C(CN1C(=O)/C(=C/c2c(Cl)cccc2Cl)SC1=S)NN1CCN(Cc2ccccc2)CC1`, the MIC in assay [1] is > 50 µM (inactive). For the compound `CN1CCN(NC(=O)CN2C(=O)/C(=C/c3c(Cl)ccc(C(F)(F)F)c3Cl)SC2=S)CC1`, the fold potentiation in assay [2] worked out at 2. For the same compound, the MIC in assay [1] is > 50 µM (inactive). Take `CN1CCN(C(=O)CN2C(=O)/C(=C/c3c(Cl)ccc(Cl)c3Cl)SC2=S)CC1`: the fold potentiation in assay [2] came to 4. Besides, in assay [1], the MIC is > 50 µM (inactive). As to `O=C(CN1C(=O)/C(=C/c2c(Cl)ccc(Cl)c2Cl)SC1=S)NN1CCNCC1`, the fold potentiation in assay [2] amounted to 2. Besides, in assay [1], the MIC was > 50 µM (inactive).

With `CC(=O)N1CCN(NC(=O)CN2C(=O)/C(=C/c3c(Cl)cccc3Cl)SC2=S)CC1`, the fold potentiation in assay [2] was 2. In assay [1], the MIC is > 50 µM (inactive). Turning to `O=C(CN1C(=O)/C(=C/c2c(Cl)cccc2Cl)SC1=S)NN1CCNCC1`, the fold potentiation in assay [2] came to 2. The MIC in assay [1] is > 50 µM (inactive). With `O=C(CN1C(=O)/C(=C/c2c(Cl)ccc(Cl)c2Cl)SC1=S)NN1CCCCC1`, the MIC in assay [1] was > 50 µM (inactive). Regarding `O=C(O)CN1C(=O)/C(=C/c2c(Cl)cccc2Cl)SC1=S`, in assay [1], the MIC was > 100 µM (inactive). On to `CCN(CC)OC(=O)CN1C(=O)/C(=C/c2c(Cl)cccc2Cl)SC1=S`, for which the MIC in assay [1] is > 100 µM (inactive). As to `CC(C)(C)OC(=O)N1CCN(NC(=O)CN2C(=O)/C(=C/c3c(Cl)cccc3Cl)SC2=S)CC1`, in assay [1], the MIC was > 100 µM (inactive).
